Compound activity deposited in PubChem by Johns Hopkins Ion Channel Center.
MrgX1 antag = human MrgX1 receptor antagonism, primary screen; B-score at 10 µM; hit rate 1.3% among 310,000; MRGX1-HEK293 calcium flux, Fluo-4, BAM8-22 antagonism; hits give low values;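 active means calcium-response B-score plate-corrected more than 3 library SD below zero, starting fluorescence within 5 deviations, no agonist response on first addition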;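 further: peak minus trough fluorescence over baseline after final BAM8-22 challenge near maximal dose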
Target sequence (Q96LB2 whole entry, looked up): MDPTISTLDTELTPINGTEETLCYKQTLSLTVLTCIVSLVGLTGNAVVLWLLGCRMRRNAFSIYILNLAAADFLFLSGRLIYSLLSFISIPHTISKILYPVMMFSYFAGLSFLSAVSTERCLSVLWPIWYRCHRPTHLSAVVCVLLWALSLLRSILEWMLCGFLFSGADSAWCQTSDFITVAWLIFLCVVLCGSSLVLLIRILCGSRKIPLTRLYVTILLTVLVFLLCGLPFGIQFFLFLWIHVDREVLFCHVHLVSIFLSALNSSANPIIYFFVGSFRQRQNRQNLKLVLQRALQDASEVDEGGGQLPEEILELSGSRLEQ
MrgX1 allo act = human MrgX1 positive allosteric modulation, primary screen; hit rate 0.63% among 310,000; MrgX1-HEK293, Fluo-4 calcium flux, FDSS; hits give high values; B-score at 10 µM;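 active means plate-corrected calcium response at least 3 library SD above typical, normal starting fluorescence, not activating the receptor alone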;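 further: compound read alongside a low EC10 to EC30 dose of BAM8-22 agonist; peak minus trough fluorescence over baseline measured at the second addition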
RGS4 pot = RGS4 potentiation or activation | HEK293 M3R/inducible RGS4, carbachol calcium flux Fluo4; hits give low values | B-score at 10 µM | hit rate 0.92% among 310,000;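 active means B-score of the integrated calcium signal more than 4 SD below the library mean, with starting fluorescence not abnormally high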;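 further: negative B-score means reduced calcium response which marks RGS4 activation or potentiation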
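System – HEK293 FlpIn-TREx cells, stable M3R, doxycycline-inducible RGS4 · Reagent – ECmax carbachol challenge · Times – compound preincubation 20 min at room temperature before agonist · Technique – Fluo4 fluorescence kinetic imaging of calcium · Measure – B score of integrated Fluo4 ratio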
MrgX1 ag = activates human MrgX1 receptor signaling. Q96LB2. MrgX1-HEK293 cells, Fluo-4 calcium fluorescence, agonist mode; hits give high values. B-score at 10 µM. hit rate 0.44% among 310,000;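 active means calcium response B-score plate-corrected fluorescence ratio at least 3 library SD, with starting fluorescence B-score inside 5 SD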
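System: HEK293 cells stably expressing human MrgX1 receptor; Dosing: test compound in the initial addition of three; Schedule: overnight plating, then 30 min 37 °C plus 30 min room-temperature dye loading; Detection: kinetic calcium dye fluorescence, Fluo-4 NW; Controls: per-plate positive and negative controls for Z′ factor.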
RGS4 block = inhibitors of human RGS4; P49798; HEK293 M3R/RGS4 inducible, Fluo-4 calcium flux; hits give high values; triggered by carbachol at its EC20; B-score at 10 µM; hit rate 0.45% among 310,000;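 active means B-score, a plate-corrected calcium signal, over three deviations above library mean, with baseline fluorescence within five deviations of library mean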;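 further: RGS4 expression induced by doxycycline in cells with stable M3 receptor; B-score is computed from the integrated fluorescence ratio over baseline after carbachol; higher B-score means a larger calcium signal and so more RGS4 inhibition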
Target sequence (P49798 whole entry, looked up): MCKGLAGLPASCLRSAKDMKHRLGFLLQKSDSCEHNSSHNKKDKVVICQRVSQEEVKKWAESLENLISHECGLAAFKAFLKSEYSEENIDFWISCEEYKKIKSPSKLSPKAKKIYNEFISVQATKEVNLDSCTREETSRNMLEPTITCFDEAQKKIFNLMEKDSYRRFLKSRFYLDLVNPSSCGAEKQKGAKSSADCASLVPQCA
MrgX1 antag conf = human MrgX1 receptor antagonism, re-confirmation screen; MrgX1-HEK293, BAM8-22 calcium flux, Fluo-4; hits give low values; hit rate 19% among 2,300; shares compounds with MrgX1 antag; remaining BAM8-22 calcium response % of control (hits give low values), % at 10 µM;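 active means remaining agonist calcium response no higher than 100% minus 3 SD of agonist-only control wells, with starting fluorescence near control levels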;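 further: agonist BAM8-22 given at a near maximal EC90 to ECmax level; peak minus minimum fluorescence divided by baseline after agonist addition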
HEK293 Ca flux = activity in parental HEK293 cells lacking MrgX1; hit rate 2% among 4,000; shares compounds with MrgX1 antag; Fluo-4 calcium fluorescence, FDSS; fluorescence ratio F(max-min)/F0 at 10 µM;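 active means duplicate-averaged calcium fluorescence ratio at least three times the standard deviation of buffer wells, a nonspecific response in parental cells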
HEK293 Ca counter = MrgX1 allosteric activator counter-screen hit in parental HEK293 cells; shares compounds with MrgX1 antag; AID 624114; parental HEK293 calcium flux, Fluo-4 fluorescence ratio; hits give high values; hit rate 0.4% among 4,000; fluorescence ratio F(max-min)/F0 at 10 µM;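 active means calcium fluorescence ratio, averaged over duplicates, at least 3 SD of the buffer-well ratio, meaning a nonspecific response in receptor-free cells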;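 further: untransfected parental HEK293 lacking MrgX1 used as counterscreen for MrgX1 allosteric activators; fluorescence change taken during the second addition on a kinetic imager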
HEK293 Ca cntr2 = counter-screen for MrgX1 activators: effect in parental HEK293 cells | shares compounds with MrgX1 antag | Fluo-4 calcium fluorescence (FDSS); hits give high values | fluorescence ratio F(max-min)/F0 at 10 µM | hit rate 8.7% among 4,000;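 active means calcium fluorescence ratio at least three times the spread of buffer wells, meaning a non-specific response in parental cells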
* = called active by the depositor. Sampled rows, rich in hits. Any-hit rate of the full collection: about 3.5%.

Results for N#CC1(NC(=O)CN2CCN(S(=O)(=O)c3ccccc3F)CC2)CCCC1 ?
MrgX1 antag: -4.9*; MrgX1 allo act: inactive; RGS4 pot: inactive; MrgX1 ag: inactive; RGS4 block: inactive; MrgX1 antag conf: inactive; HEK293 Ca flux: inactive; HEK293 Ca counter: inactive; HEK293 Ca cntr2: inactive

How did COc1ccccc1NC(=S)NCCc1c[nH]c2ccccc12 do in these assays?
MrgX1 antag: -5.6*; MrgX1 allo act: inactive; RGS4 pot: inactive; MrgX1 ag: inactive; RGS4 block: inactive; MrgX1 antag conf: inactive; HEK293 Ca flux: inactive; HEK293 Ca counter: inactive; HEK293 Ca cntr2: inactive

Results for CCc1ccc(N(CC(=O)NC(C)C)C(=O)CCC(=O)Nc2ccccn2)cc1 ?
MrgX1 antag: inactive; MrgX1 allo act: inactive; RGS4 pot: inactive; MrgX1 ag: inactive; RGS4 block: inactive

How did O=C(O)c1ccc(N/N=C/c2ccc(-c3ccccc3)cc2)cc1 do in these assays?
RGS4 pot: inactive; RGS4 block: inactive

How did O=C(O)[C@H](Cc1ccccc1)N1C(=O)c2c(Cl)c(Cl)c(Cl)c(Cl)c2C1=O do in these assays?
MrgX1 antag: -8.6*; MrgX1 allo act: inactive; RGS4 pot: inactive; MrgX1 ag: inactive; RGS4 block: inactive; MrgX1 antag conf: inactive; HEK293 Ca flux: inactive; HEK293 Ca counter: inactive; HEK293 Ca cntr2: inactive

Results for CCn1c(C(=O)O)c(CC(=O)Nc2ccc(Br)cc2C)c2ccccc21 ?
MrgX1 antag: inactive; MrgX1 allo act: inactive; RGS4 pot: inactive; MrgX1 ag: inactive; RGS4 block: inactive

What do the screens show for `CC(C)(C)NS(=O)(=O)c1ccc(CCC(=O)Nc2ccc3c(c2)OCCO3)cc1`?
MrgX1 antag: -4.7*; MrgX1 allo act: inactive; RGS4 pot: inactive; MrgX1 ag: inactive; RGS4 block: inactive; MrgX1 antag conf: inactive; HEK293 Ca flux: inactive; HEK293 Ca counter: inactive; HEK293 Ca cntr2: inactive

Results for CCCCCN1CC(=O)N2Cc3[nH]c4ccccc4c3C[C@H]2C1=O ?
MrgX1 antag: -19*; MrgX1 allo act: inactive; RGS4 pot: inactive; MrgX1 ag: inactive; RGS4 block: inactive; MrgX1 antag conf: inactive; HEK293 Ca flux: inactive; HEK293 Ca counter: inactive; HEK293 Ca cntr2: inactive

What do the screens show for `O=C(O)C[C@H]1c2cc(C(F)(F)F)ccc2S(=O)(=O)N1C1CCCCC1`?
MrgX1 antag: inactive; MrgX1 allo act: inactive; RGS4 pot: inactive; MrgX1 ag: inactive; RGS4 block: inactive

How did COc1ccc(-c2c(C#N)c(N)nc3c2c(=O)n(C)c(=O)n3C)cc1Cl do in these assays?
MrgX1 antag: -8.3*; MrgX1 allo act: inactive; RGS4 pot: inactive; MrgX1 ag: inactive; RGS4 block: inactive; MrgX1 antag conf: inactive; HEK293 Ca flux: inactive; HEK293 Ca counter: inactive; HEK293 Ca cntr2: inactive

What do the screens show for `CC(C)(C)NC(=O)CSc1nc(N)c(-c2ccccc2)c(=O)[nH]1`?
MrgX1 antag: inactive; MrgX1 allo act: inactive; RGS4 pot: inactive; MrgX1 ag: inactive; RGS4 block: inactive

What do the screens show for `CCN(CCNC(=O)CN1CCN(Cc2ccc(Cl)cc2)C1=O)c1ccccc1`?
MrgX1 antag: inactive; MrgX1 allo act: inactive; RGS4 pot: inactive; MrgX1 ag: inactive; RGS4 block: inactive

How did Cc1onc(-c2ccccc2)c1C(=O)OCCOc1ccccc1F do in these assays?
MrgX1 antag: inactive; MrgX1 allo act: inactive; RGS4 pot: inactive; MrgX1 ag: inactive; RGS4 block: inactive

Results for COc1cc(OC)cc(C(=O)NC(=S)Nc2ccc(NC(=O)c3ccco3)cc2)c1 ?
MrgX1 antag: -5.1*; MrgX1 allo act: inactive; RGS4 pot: inactive; MrgX1 ag: inactive; RGS4 block: inactive; MrgX1 antag conf: inactive; HEK293 Ca flux: inactive; HEK293 Ca counter: inactive; HEK293 Ca cntr2: inactive

What do the screens show for `Cc1ccc(-c2ccc(/C=C3\SC(N4CCOCC4)=NC3=O)o2)cc1`?
MrgX1 antag: inactive; MrgX1 allo act: inactive; RGS4 pot: inactive; MrgX1 ag: inactive; RGS4 block: inactive

What do the screens show for `Cc1cccc(/C(N)=N/OC(=O)CCCc2ccccc2)c1`?
MrgX1 antag: inactive; MrgX1 allo act: inactive; RGS4 pot: inactive; MrgX1 ag: inactive; RGS4 block: inactive

How did O=C(Nc1ccc(Br)cc1)c1ccc(F)c(S(=O)(=O)NCc2cccs2)c1 do in these assays?
MrgX1 antag: -5.3*; MrgX1 allo act: inactive; RGS4 pot: inactive; MrgX1 ag: inactive; RGS4 block: inactive; MrgX1 antag conf: inactive; HEK293 Ca flux: inactive; HEK293 Ca counter: inactive; HEK293 Ca cntr2: 47*

How did O=C(NCCCn1ccnc1)c1cccc(S(=O)(=O)Nc2ccc(Br)cc2)c1 do in these assays?
MrgX1 antag: -4.5*; MrgX1 allo act: inactive; RGS4 pot: inactive; MrgX1 ag: inactive; RGS4 block: inactive; MrgX1 antag conf: inactive; HEK293 Ca flux: inactive; HEK293 Ca counter: inactive; HEK293 Ca cntr2: inactive

How did O=c1[nH]nc2n1CCCCC2 do in these assays?
MrgX1 antag: -10*; MrgX1 allo act: inactive; RGS4 pot: inactive; MrgX1 ag: inactive; RGS4 block: inactive; MrgX1 antag conf: inactive; HEK293 Ca flux: inactive; HEK293 Ca counter: inactive; HEK293 Ca cntr2: inactive

How did CCSc1nnc(-c2ccncc2)n1Cc1ccccc1 do in these assays?
MrgX1 antag: -6.5*; MrgX1 allo act: inactive; RGS4 pot: inactive; MrgX1 ag: inactive; RGS4 block: inactive; MrgX1 antag conf: inactive; HEK293 Ca flux: inactive; HEK293 Ca counter: inactive; HEK293 Ca cntr2: inactive
